Reference: ChEMBL document CHEMBL4052782, “Neuropathic pain-alleviating effects of pyrazole-conjugated arylsulfonamides as 5-HT6 receptor antagonists” (Bioorg Med Chem Lett, 2017)
Active and inactive are the calls of the source. The rule behind the calls is not given here.

How the values were obtained:
[1] = target: T1, 5-hydroxytryptamine receptor 6 (Homo sapiens, UniProt P50406); experiment: Inhibition of ligand binding to human 5-HT6R at 10 uM relative to control
[2] = target: CYP3A4 (Homo sapiens, UniProt P08684); experiment: Inhibition of recombinant human CYP3A4 expressed in baculosomes assessed as remaining activity at 10 uM preincubated for 10 mins followed by Vivid CYP450 substrate addition in presence of NADP+ by fluorescence assay relative to ketoconazole; assay type: ADME; conditions: probe Vivid CYP450 substrate, read-out: Activity
Outline: (§1)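 Remaining percent CYP activity measured at 10 µM test concentration. Values are means ± SD of triplicate experiments.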

[3] = tested on: Rattus norvegicus; experiment: Antineuropathic pain activity in rat spinal nerve ligation model assessed as effect on cold allodynia by measuring paw withdrawal response at 100 mg/kg, po measured up to 5 hrs; assay type: functional, organism-based
Outline: (§2)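 Rats with spinal nerve ligation neuropathic injury, dosed orally at 100 mg/kg (n = 3–6 per group). Allodynia tested before injury, before dosing (post-injury day 14), and 1, 3 and 5 h after dosing. Values compared with pre-administration values by paired t-test, P < 0.05.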

[4] = target: T1, 5-hydroxytryptamine receptor 6; experiment: Antagonist activity at human 5-HT6R expressed in human HeLa cells assessed as inhibition of 5-HT-induced cAMP levels pre-treated for 10 mins before 30 mins stimulation with 5-HT by D2-dye based HTRF assay; assay type: functional, cell-based
Outline: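 HeLa cells stably expressing human 5-HT6 receptor, kept at 37°C in 5% CO2/95% air, suspended in PBS with 2 mM IBMX. Compound pretreatment 10 min, then 100 nM 5-HT stimulation 30 min. d2-labelled cAMP and cryptate-labelled anti-cAMP antibody added, 1 h at room temperature. Fluorescence read at 314 nm excitation, 668 and 620 nm emission.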

[5] = tested on: Rattus norvegicus; experiment: Antineuropathic pain activity in rat spinal nerve ligation model assessed as effect on mechanical allodynia by measuring frequency of paw withdrawal at 100 mg/kg, po measured up to 3 hrs; assay type: functional, organism-based; outline: as §2
[6] = target: CYP2D6 (Homo sapiens, UniProt P10635); experiment: Inhibition of recombinant human CYP2D6 expressed in baculosomes assessed as remaining activity at 10 uM preincubated for 10 mins followed by Vivid substrate addition in presence of NADP+ by fluorescence assay relative to […]; assay type: ADME; conditions: probe Vivid substrate, read-out: Activity; outline: as §1
[7] = tested on: Rattus norvegicus; experiment: Poteny index, ratio of gabapentin to test compound antineuropathic pain activity in rat spinal nerve ligation model assessed as effect on mechanical allodynia by measuring frequency of paw withdrawal at 100 mg/kg, po; assay type: functional
[8] = target: CYP2C9 (Homo sapiens, UniProt P08684); experiment: Inhibition of recombinant human CYP2C9 expressed in baculosomes assessed as remaining activity at 10 uM preincubated for 10 mins followed by Vivid CYP450 substrate addition in presence of NADP+ by fluorescence assay relative to miconazole; assay type: ADME; conditions: probe Vivid CYP450 substrate, read-out: Activity; outline: as §1
[9] = target: Voltage-gated inwardly rectifying potassium channel KCNH2 (Homo sapiens, UniProt Q12809); experiment: Inhibition of human ERG expressed in CHOK1 cells by patch clamp method
Sequence of Voltage-gated inwardly rectifying potassium channel KCNH2 (Q12809 whole entry): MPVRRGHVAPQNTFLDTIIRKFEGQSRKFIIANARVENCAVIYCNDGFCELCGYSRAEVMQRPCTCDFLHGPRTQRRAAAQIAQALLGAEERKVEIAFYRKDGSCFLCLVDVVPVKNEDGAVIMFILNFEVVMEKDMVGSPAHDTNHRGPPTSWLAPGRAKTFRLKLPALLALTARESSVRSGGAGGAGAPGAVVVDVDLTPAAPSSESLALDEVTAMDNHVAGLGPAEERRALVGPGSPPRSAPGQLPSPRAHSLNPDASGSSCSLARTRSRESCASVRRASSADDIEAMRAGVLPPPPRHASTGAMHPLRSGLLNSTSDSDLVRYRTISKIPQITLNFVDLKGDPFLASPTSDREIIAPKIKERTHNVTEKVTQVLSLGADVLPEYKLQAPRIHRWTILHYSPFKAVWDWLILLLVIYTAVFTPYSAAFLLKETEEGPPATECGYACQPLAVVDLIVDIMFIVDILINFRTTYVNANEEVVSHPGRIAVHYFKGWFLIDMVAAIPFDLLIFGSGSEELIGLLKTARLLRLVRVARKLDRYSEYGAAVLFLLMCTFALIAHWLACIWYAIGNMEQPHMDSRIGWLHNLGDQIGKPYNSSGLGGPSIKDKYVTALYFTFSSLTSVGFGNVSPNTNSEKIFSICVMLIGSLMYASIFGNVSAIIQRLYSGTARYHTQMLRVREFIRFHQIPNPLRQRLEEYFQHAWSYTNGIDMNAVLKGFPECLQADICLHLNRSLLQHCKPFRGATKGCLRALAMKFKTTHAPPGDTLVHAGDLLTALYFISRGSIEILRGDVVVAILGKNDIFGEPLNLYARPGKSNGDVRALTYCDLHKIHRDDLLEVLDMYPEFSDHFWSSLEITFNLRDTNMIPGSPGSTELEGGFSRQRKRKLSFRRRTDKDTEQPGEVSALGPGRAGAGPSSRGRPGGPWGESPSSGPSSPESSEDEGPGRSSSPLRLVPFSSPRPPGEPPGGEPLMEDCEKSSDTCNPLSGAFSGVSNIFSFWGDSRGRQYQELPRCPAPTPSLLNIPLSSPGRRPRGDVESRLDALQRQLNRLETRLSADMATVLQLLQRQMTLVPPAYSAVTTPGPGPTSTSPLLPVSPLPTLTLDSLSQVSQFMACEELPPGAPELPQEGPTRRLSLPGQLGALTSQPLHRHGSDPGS

T1 sequence (P50406 whole entry): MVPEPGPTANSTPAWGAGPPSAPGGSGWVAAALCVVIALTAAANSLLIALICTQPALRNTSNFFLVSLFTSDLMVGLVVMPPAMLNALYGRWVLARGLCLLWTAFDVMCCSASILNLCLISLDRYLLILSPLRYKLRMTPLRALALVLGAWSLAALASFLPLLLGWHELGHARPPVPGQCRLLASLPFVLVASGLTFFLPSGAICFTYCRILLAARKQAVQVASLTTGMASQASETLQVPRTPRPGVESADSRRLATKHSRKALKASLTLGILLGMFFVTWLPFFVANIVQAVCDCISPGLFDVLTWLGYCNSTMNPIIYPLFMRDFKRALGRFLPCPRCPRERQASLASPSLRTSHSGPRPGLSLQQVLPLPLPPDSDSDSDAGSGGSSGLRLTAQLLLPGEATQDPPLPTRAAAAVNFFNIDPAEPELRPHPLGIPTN
Sequence of CYP3A4 (P08684 whole entry): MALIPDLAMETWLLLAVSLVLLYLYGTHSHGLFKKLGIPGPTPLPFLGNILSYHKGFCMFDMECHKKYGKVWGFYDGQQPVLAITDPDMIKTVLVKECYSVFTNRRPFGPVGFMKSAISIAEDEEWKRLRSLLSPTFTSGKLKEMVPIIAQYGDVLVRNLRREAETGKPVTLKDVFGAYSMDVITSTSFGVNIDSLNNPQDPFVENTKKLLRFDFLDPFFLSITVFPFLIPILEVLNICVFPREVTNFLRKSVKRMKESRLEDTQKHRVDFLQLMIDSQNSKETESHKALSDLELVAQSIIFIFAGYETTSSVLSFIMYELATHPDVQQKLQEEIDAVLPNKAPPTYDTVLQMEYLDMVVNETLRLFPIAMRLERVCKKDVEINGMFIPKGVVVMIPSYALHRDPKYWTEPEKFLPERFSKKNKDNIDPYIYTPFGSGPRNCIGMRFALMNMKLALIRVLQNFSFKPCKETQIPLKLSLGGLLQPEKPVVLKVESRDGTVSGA
Sequence of CYP2D6 (P10635 whole entry): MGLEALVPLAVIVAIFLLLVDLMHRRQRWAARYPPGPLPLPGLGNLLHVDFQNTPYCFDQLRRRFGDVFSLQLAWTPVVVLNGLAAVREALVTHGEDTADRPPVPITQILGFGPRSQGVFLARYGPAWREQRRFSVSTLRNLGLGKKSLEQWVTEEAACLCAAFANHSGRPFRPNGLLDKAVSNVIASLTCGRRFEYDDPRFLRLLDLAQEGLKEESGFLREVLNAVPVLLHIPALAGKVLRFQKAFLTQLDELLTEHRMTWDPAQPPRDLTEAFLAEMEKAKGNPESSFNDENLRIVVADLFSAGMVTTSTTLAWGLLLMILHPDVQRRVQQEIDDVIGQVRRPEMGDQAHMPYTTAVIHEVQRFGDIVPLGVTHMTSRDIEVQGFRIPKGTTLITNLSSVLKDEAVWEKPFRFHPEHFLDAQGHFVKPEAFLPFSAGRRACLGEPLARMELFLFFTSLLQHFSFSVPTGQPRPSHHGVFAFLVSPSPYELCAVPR
Sequence of CYP2C9 (P08684 whole entry): as the sequence (P08684 whole entry) above

## CC(C)Cc1cc(CNS(=O)(=O)c2ccccc2)nn1-c1ccccc1
[1]
  inhibition: 11.3%

## CC(C)Cc1cc(CNS(=O)(=O)c2cccc3cccnc23)nn1-c1ccccc1
[2]
  activity at 10 µM: 52.2%
[1]
  inhibition: 106%
[3]
  Activity: inactive
[4]
  IC50: 1420 nM
[5]
  Activity: Active
[6]
  activity at 10 µM: 119%

## Cc1c(Cl)cccc1S(=O)(=O)NCc1cc(CC(C)C)n(-c2ccccc2)n1
[1]
  inhibition: 72.3%
[4]
  IC50: 4010 nM

## CC(C)Cc1cc(CNS(=O)(=O)c2cccc(F)c2)nn1-c1ccccc1
[1]
  inhibition: 19.5%

## CC(C)Cc1cc(CNS(=O)(=O)c2cccc3cccnc23)nn1-c1ccc(F)cc1
[2]
  activity at 10 µM: 34.5%
[1]
  inhibition: 93.4%
[7]
  Ratio: 60
[3]
  Activity: inactive
[4]
  IC50: 1780 nM
[8]
  activity at 10 µM: 3.87%
[5]
  Activity: Active
[6]
  activity at 10 µM: 64.8%
[9]
  IC50: 1600 nM

## CC(C)Cc1cc(CNS(=O)(=O)c2cccc3ccccc23)nn1-c1ccccc1
[1]
  inhibition: 77.7%
[4]
  IC50: 2430 nM

## CC(C)Cc1cc(CNS(=O)(=O)c2cccc(Cl)c2)nn1-c1ccccc1
[1]
  inhibition: 40.8%
[4]
  IC50: 10900 nM

## NCC1(CC(=O)O)CCCCC1
[5]
  Activity: Active

## O=C1c2[nH]nc(NS(=O)(=O)c3ccc4ccccc4c3)c2CCN1CC1CCNCC1
[1]
  inhibition: 94.1%
[4]
  IC50: 310 nM

## CC(C)Cc1cc(CNS(=O)(=O)c2ccc(C(C)(C)C)cc2)nn1-c1ccccc1
[1]
  inhibition: 51.1%
[4]
  IC50: 8780 nM

## CC(C)Cc1cc(CNS(=O)(=O)c2ccc3ccccc3c2)nn1-c1ccccc1
[1]
  inhibition: 67.8%
[4]
  IC50: 3300 nM

## CC(C)Cc1cc(CNS(=O)(=O)Cc2cccc3ccccc23)nn1-c1ccc(F)cc1
[1]
  inhibition: 36.1%

## CC(C)Cc1cc(CNS(=O)(=O)Cc2cccc3ccccc23)nn1-c1ccccc1
[1]
  inhibition: 28.7%

## CC(C)Cc1cc(CNS(=O)(=O)c2c(Cl)cccc2Cl)nn1-c1ccccc1
[1]
  inhibition: 59.4%
[4]
  IC50: 5650 nM
